Calls of active or inactive are those of the source. The calls are words filed in the database; no cut-off is given here.
Columns and labels:
Format in all cases: cell-based
HeLa [1] = assay: Cytotoxicity against human HeLa cells expressing alkaline phosphatase assessed as reduction in cell viability at 40 uM incubated for 3 hrs by WST-1 assay
Procedure, shortened: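 HeLa cells stably expressing soluble secretory alkaline phosphatase, seeded at equal numbers, exposed to diluted test material for 3 h. Cytotoxicity read out as the number of live cells.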

HeLa [2] = assay: Inhibition of alkaline phosphatase secretion in human HeLa cells incubated for 3 hrs
Procedure, shortened: (§1)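 HeLa cells stably expressing soluble secretory alkaline phosphatase, seeded at equal numbers, exposed to diluted test material for 3 h. Secretion read out as alkaline phosphatase enzymatic activity in the culture medium.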

HeLa [3] = assay: Inhibition of alkaline phosphatase secretion in human HeLa cells at 40 uM incubated for 3 hrs; procedure, shortened: as §1
HeLa [4] = assay: Inhibition of alkaline phosphatase secretion in human HeLa cells at 50 uM incubated for 3 hrs
Procedure, shortened: (§2)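 HeLa cells stably expressing soluble secretory alkaline phosphatase, seeded at equal cell numbers, were incubated with the test sample for 3 h. Alkaline phosphatase enzymatic activity in the culture medium was measured as the secretion read-out. Live cell number was counted in parallel to assess cytotoxicity.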

HeLa [5] = assay: Inhibition of alkaline phosphatase secretion in human HeLa cells at 18 uM incubated for 3 hrs; procedure, shortened: as §2

SMILES | Activity (HeLa [1]) | also measured
Cn1cc(C(c2cn(C)c3ccccc23)C(F)(F)C(F)(F)F)c2ccccc21 | Non-Toxic | –
FC(F)(F)C(c1c[nH]c2ccccc12)c1c[nH]c2ccc(Br)cc12 (centres undefined) | Non-Toxic | inhibition (HeLa [2]): Active
Cn1cc(C(c2c[nH]c3ccccc23)C(F)(F)F)c2ccccc21 (centres undefined) | Non-Toxic | –
Cn1cc(C(c2cn(C)c3ccccc23)C(F)(F)F)c2ccccc21 | Non-Toxic | –
FC(F)(F)C(c1c[nH]c2ccc(Br)cc12)c1c[nH]c2ccc(Br)cc12 | Non-Toxic | inhibition (HeLa [2]): Active
Cn1cc(C(c2c[nH]c3ccccc23)C(F)(F)C(F)(F)F)c2ccccc21 (centres undefined) | Non-Toxic | –
Fc1ccc2[nH]cc(C(c3c[nH]c4ccccc34)C(F)(F)F)c2c1 (centres undefined) | Non-Toxic | –
COc1ccc2[nH]cc(C(c3c[nH]c4ccccc34)C(F)(F)F)c2c1 (centres undefined) | Non-Toxic | inhibition (HeLa [2]): Active
Fc1ccc2[nH]cc(C(c3c[nH]c4ccc(F)cc34)C(F)(F)F)c2c1 | Non-Toxic | –
FC(F)(F)C(c1c[nH]c2ccccc12)c1c[nH]c2ccccc12 | Non-Toxic | inhibition (HeLa [3]): Active
FC(F)(F)C(F)(F)C(c1c[nH]c2ccc(Br)cc12)c1c[nH]c2ccc(Br)cc12 | Non-Toxic | –
FC(F)(F)C(F)(F)C(c1c[nH]c2ccccc12)c1c[nH]c2ccccc12 | Non-Toxic | inhibition (HeLa [2]): Active
Fc1cc(F)c2c(c1)[C@H]1CCC[C@H]1C(c1cccnc1)N2 (some centres undefined) | – | inhibition (HeLa [4]): Active
C[C@H]1CCC/C=C/[C@@H]2C[C@H](O)C[C@H]2[C@H](O)/C=C/C(=O)O1 | – | inhibition (HeLa [5]): Active

Reference: ChEMBL document CHEMBL4364333, “High-throughput screening of bioactive compounds via new catalytic reaction in the pooled mixture” (Bioorg Med Chem Lett, 2019)
